An excerpt weighted towards active compounds, which were near 2.4% of everything screened.
STAT3 blocker – reduces IL-6 driven STAT3 reporter signal | 190,000 tested, 0.89% active | AID 862 | U3A cells, IL-6 STAT3-luciferase reporter, luminescence; host cell line lacks STAT1 | inhibition, % at 5.5 µM;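 active = inhibition above the mean inhibition across all screened compounds plus 3 SD, cut at about 44% in these data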
STAT1 blocker – STAT1 signaling inhibition; NIH 3T3 STAT1-luciferase reporter, IFN-gamma, luminescence; inhibition, % at 5.5 µM; 200,000 tested, 0.35% active;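 active = inhibition above a set limit, the mean inhibition across all tested compounds plus 3 SD, cut at about 34% in these data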
b-catenin transl – alters nuclear translocation of beta-catenin in HeLa cells; immunofluorescence imaging; nuclear translocation activity, % at 5 µM; 190,000 tested, 0.3% active; AID 1665;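 active = nuclear translocation activity above 50% at 5 µM, with a well cell count of 50 or more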;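 also: per-cell ratio of nuclear to cytoplasmic median beta-catenin stain intensity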
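Signal – beta-catenin immunofluorescence imaging with DAPI · Test system – human HeLa cell line · Dosing – 5 µM primary single dose, 0.1% DMSO, 0.02–20 µM confirmation series · Measure – % activation, nuclear-to-cytoplasmic median beta-catenin signal ratio per cell · Incubation – 24 h compound exposure at 37°C, 5% CO2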
STAT3 act – increases IL-6 driven STAT3 reporter signal | U3A cells, IL-6 STAT3-luciferase reporter, luminescence; 100% = signal with IL-6 EC80 alone | activation (% of control), % at 5.6 µM | 190,000 tested, 0.91% active | AID 871;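 active = activation above the screen-wide mean of compound activation plus 3 SD, cut at about 130% in these data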
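Test system: human U3A cells carrying STAT3-luciferase construct; control set: IL-6-only wells as 100% reference; timing: compound pre-incubation 1 h before IL-6, then 6 h stimulation at 37 °C; also added: IL-6 stimulus at 33 ng/mL final; evaluation: % activation versus median of IL-6-stimulated wells; detection: reporter luminescence signal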
MT stabilizer – microtubule stabilization, imaging screen | % tubulin-high responders, % at 10 µM | HeLa tubulin immunostaining HCS, 24 h; share of cells brighter than vehicle mean+2SD | 200,000 tested, 0.83% active;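 active = plate Z-score above 3 for both tubulin-high and condensed-nucleus cell shares, with cell loss under 80%, at 10 µM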;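 also: anti alpha tubulin signal scored within the nucleus-defined area of each cell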
Large screens that a line does not name were inactive.

O=C(Cc1ccc(-c2ccccc2)cc1)NCc1ccccc1	b-catenin transl 55
Cc1nnc(NC(=O)c2ccc3ccccc3n2)s1	STAT3 act 136
COC(=O)c1ccc2nc(Nc3nc4c(F)cc(F)cc4s3)sc2c1	STAT3 blocker 94, STAT1 blocker 70
CC(=O)n1c2c(c3ccccc31)OC(N)=C(C#N)C2c1ccc(C(C)C)cc1 (stereo unspecified)	STAT3 act 165 (no result: b-catenin transl)
O=C(Nc1c2c(nn1-c1ccc(F)cc1)CS(=O)(=O)C2)c1ccc(S(=O)(=O)N2CCOCC2)cc1	none
COc1ccc(C2=Nc3cccc4cccc(c34)N2)cc1	STAT3 act 135
O=C(O)c1cccc(-c2nnn(Cc3ccccc3)n2)c1	none
Cc1cc(C)c2c(=O)[nH]c(SCC(=O)c3ccc(C)c(C)c3)nc2n1	none
O=c1oc2ccccc2cc1-c1nc2c(s1)CCc1ccccc1-2	STAT3 act 134 (no result: b-catenin transl)
CC(=O)N1CCc2c(sc(NC(=O)c3ccc(S(=O)(=O)N(C)C)cc3)c2C#N)C1	none (no result: b-catenin transl)
COc1ccc(C2=CC(=O)OC(C)(c3ccccc3)O2)cc1 (stereo unspecified)	b-catenin transl 51, MT stabilizer 9.8
Cc1c(Cl)c([N+](=O)[O-])nn1Cc1ccc(C(=O)Nc2ccc(Cl)cn2)o1	none
O=C1N/C(=C\c2ccccc2)c2ccccc21	MT stabilizer 20
COC(=O)c1sccc1NC(=S)N1CCN(c2cccc(C)c2C)CC1	MT stabilizer 15
CN(CCC#N)C(=O)CC1(Cc2ccccc2)CCOC(C)(C)C1 (stereo unspecified)	none (no result: STAT3 blocker, STAT1 blocker, STAT3 act, MT stabilizer)
O=C1CS/C(=N\N=C\c2ccccc2Cl)N1CC1CC1	none (no result: STAT3 blocker, STAT1 blocker, STAT3 act, MT stabilizer)
C=CCN1CC(O)=C(c2ccccc2)C1=N	MT stabilizer 34
COc1ccccc1NC(=O)NCc1ccc2c(c1)OCO2	none
CC1CN(C2=NC(=O)/C(=C/c3ccncc3)S2)CC(C)O1 (stereo unspecified)	none (no result: STAT3 blocker, STAT1 blocker, STAT3 act, MT stabilizer)
COc1ccc(/C=N/Nc2ncccc2[N+](=O)[O-])c(OC)c1	STAT3 blocker 74, STAT1 blocker 57
CCc1ccc(C2c3[nH]c4ccccc4c3CCN2C(=O)c2cc(C)nn2C)cc1 (stereo unspecified)	STAT3 act 133
O=C(c1ccc(S(=O)(=O)Nc2ccccc2)cc1)N1CCOCC1	none
CC(=O)Nc1nc(-c2ccc3c(c2)CCN3S(C)(=O)=O)cs1	none
Cc1noc(/C=C/Nc2ccc(F)cc2F)c1[N+](=O)[O-]	none
CN(C)c1ccc(/C=N/NC(=O)c2ccccc2)cc1	MT stabilizer 14
CSc1ccc(/C=N/Nc2cccc(C(=O)O)c2)cc1	STAT1 blocker 64
N=C1C(c2ccccc2)=C(O)CN1CCCO	none
COc1cc(/C=C/[N+](=O)[O-])ccc1OCc1cccc(C(=O)O)c1	STAT3 blocker 93, STAT1 blocker 90
Cc1cc(C)nc(NS(=O)(=O)c2ccc(NC(=O)c3ccc4c(c3)OCCO4)cc2)n1	none
Cc1cc(CNC(=O)Cn2nc(C)c([N+](=O)[O-])c2C)c2ccccc2n1	none
O=C(Cn1c(=O)c(=O)n(Cc2ccccc2)c2ccc(Cl)cc21)Nc1ccc(F)cc1F	MT stabilizer 26
Cn1c(/N=C/c2c(O)ccc3ccccc23)nc2ccccc21	STAT3 act 134
CCOc1ccccc1C(=O)Nc1ccsc1C(=O)OC	b-catenin transl 57, MT stabilizer 28
CCN(CC)CCn1nc2c3c(cccc3c1=O)-c1ccccc1-2	STAT3 act 135
Cc1ccc(/C=N/NC(=O)c2cc(C3CC3)nc3ccccc23)o1	MT stabilizer 23
O=C1N/C(=C\c2nc3ccccc3s2)c2ccccc21	none (no result: STAT3 blocker, STAT1 blocker, STAT3 act, MT stabilizer)
NC1=NC2(CCCCC2)N=C(Nc2ccc(F)cc2F)N1	none
COc1ccc(N2CC(C(=O)NCc3ccco3)CC2=O)cc1 (stereo unspecified)	none
CCOc1ccccc1N1CCN(C(=O)C2c3ccccc3Oc3ccccc32)CC1	b-catenin transl 60, MT stabilizer 40
COC(=O)c1ccc(NC(=O)CCN2CCCCC2)cc1	none
COc1cc(C(=O)N/N=C/c2ccsc2C)cc(OC)c1OC	b-catenin transl 163
CCN(CC)C(=O)c1ccccc1NS(C)(=O)=O	none
CCOC(=O)c1[nH]c2ccccc2c1NC(=O)C(C)(C)C	none
CCC(=O)NC(=S)NNC(=O)COc1ccc(Br)cc1	none
COc1ccc(C(=O)Nc2cc(Cl)ccc2OC(=O)c2ccc(OC)cc2)cc1	none
COc1ccc(CNCC(=O)Nc2ccccc2-n2cccc2)cc1	MT stabilizer 33
COc1ccc(/C=N/NC(=O)c2cccc([N+](=O)[O-])c2)cc1OC(=O)c1ccccc1	MT stabilizer 41
Cc1cc(=O)oc2cc(OCC(=O)N3CCCC(C)C3)ccc12 (stereo unspecified)	none
CCn1cc(CN2CCc3c([nH]c4ccccc34)C2c2ccc(F)c(OC)c2)c(C)n1 (stereo unspecified)	none
CCn1c(SCC(=O)N/N=C/c2c[nH]c3ccccc23)nnc1-c1ccc(Cl)cc1	MT stabilizer 12
CCOc1ccccc1N1CCN(C(=O)c2ccccc2)CC1	none (no result: b-catenin transl)
O=C(NCC1OCCc2ccccc21)c1ccc(NC(=O)c2ccccc2Cl)cc1 (stereo unspecified)	none
Cc1cc(C(=O)N/N=C/c2ccco2)c2ccccc2n1	none
CCc1ccc(-c2nc(C(N)=O)c3[nH]c(=O)n(-c4ccccc4OC)c3n2)cc1	MT stabilizer 17
O=C(NCc1ccoc1)c1ccc(NC(=O)c2ccccc2Cl)cc1	STAT3 act 133 (no result: b-catenin transl)
O=C1C(=O)N(Cc2ccccc2)C(=O)N1CCN1C(=O)c2ccccc2C1=O	none
Cc1ccc(C(C)C)c(OCC(=O)Nc2ccc(N3CCN(S(C)(=O)=O)CC3)cc2)c1	STAT3 act 133 (no result: b-catenin transl)
O=C(N/N=C/c1c[nH]c2ccccc12)c1cc(-c2ccc3ccccc3c2)n[nH]1	b-catenin transl 80, MT stabilizer 26
C/C(=N/NC(=O)c1ccccn1)c1ccc(O)cc1	none (no result: STAT3 blocker, STAT1 blocker, STAT3 act, MT stabilizer)
COc1ccc(Cl)cc1-c1nc(SCC(N)=O)n[nH]1	none (no result: STAT3 blocker, STAT1 blocker, STAT3 act, MT stabilizer)
COc1cc(C2Nc3ccc4ncccc4c3C3=C2C(=O)CCC3)cc(OC)c1O (stereo unspecified)	MT stabilizer 48
COC(=O)c1ccc(-c2ccc(/C=N/NC(=O)Cc3nnc(N)s3)o2)cc1	none (no result: STAT3 blocker, STAT1 blocker, STAT3 act, MT stabilizer)
CCOc1ccc(S(=O)(=O)N2CCN(C(=O)c3cc4c(s3)CCCC4)CC2)cc1	none
O=C(Cn1cnc2sc(-c3ccccc3)cc2c1=O)NCc1ccco1	MT stabilizer 27
COc1cccc(C2=NOC(C(=O)NCc3ccc(F)cc3)C2)c1 (stereo unspecified)	none
O=c1cc(-c2cccc(F)c2)[nH]c2ccccc12	STAT3 act 133 (no result: b-catenin transl)
Oc1ccc(C2=NNC(=NCc3ccc4c(c3)OCO4)SC2)c(O)c1	b-catenin transl 117
COc1ccc(NC2=C(NCCO)C(=O)c3ccccc3C2=O)cc1	MT stabilizer 21
O=C(N/N=C/c1c[nH]c2ccccc12)c1cc(-c2cccc3ccccc23)n[nH]1	MT stabilizer 27
